IC50, Ratio IC50 and Activity data for two compounds are collected here from ChEMBL document CHEMBL1144823, “Blood-brain barrier penetration by two dermorphin tetrapeptide analogues: role of lipophilicity vs structural flexibility” (J Med Chem, 2008).

Active and inactive are the calls of the source. Where a SMILES comes first, the peptide text is derived from it. [ ]: non-standard residue; d: D form. dNMeA = CN[C@H](C)C(=O)O; Sar = CNCC(=O)O

The target in test [1] is Mu-type opioid receptor (Cavia porcellus, UniProt P97266). Kind of test: Agonist activity at mu opioid receptor in guinea pig ileum. The class given is functional, tissue-based. In a few lines: (§1)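 Isolated guinea pig ileum and mouse vas deferens preparations. A [Leu⁵]enkephalin standard dose–response curve was run for each ileum and vas preparation. Compound IC50 values were normalized to that standard by a published procedure.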
Chain of Mu-type opioid receptor (Cavia porcellus, UniProt P97266) (P97266 whole entry): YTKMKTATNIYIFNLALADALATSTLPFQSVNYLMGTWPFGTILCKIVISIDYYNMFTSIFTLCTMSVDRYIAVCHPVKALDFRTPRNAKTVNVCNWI

The species named for another test is Rattus norvegicus. Kind of test: Ratio of IC50 for mu opioid receptor in rat brain to IC50 for delta opioid receptor in rat brain. It is filed as tissue-based. In a few lines:
(§2)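 Competitive displacement on rat brain membranes: [³H]naloxone for mu sites and [³H]deltorphin II for delta sites, giving IC50 values. Selectivity is expressed as IC50(mu)/IC50(delta).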

Test [2] concerns the target Mu-type opioid receptor (Rattus norvegicus, UniProt P33535). In words: Displacement of [3H]naloxone from mu opioid receptor in rat brain membrane. The class given is cell membranes. An outline of the steps: as §2
Background: In a radioligand displacement assay an active substance lowers the binding of a labelled ligand.

The target in test [3] is Delta-type opioid receptor (Mus musculus, UniProt P32300). In words: Agonist activity at delta opioid receptor in mouse vas deferens. The class given is functional, tissue-based. In a few lines:
as §1

The test system of test [4] is Mus musculus. Kind of test: Analgesic activity in C57 mouse at 2 mg/kg, iv after 5 mins by tail flick test. The class given is functional, organism-based. Also noted: dose 2 mg/kg. In a few lines:
(§3)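 Male C57 mice (20–25 g) housed in groups of five on a 12 h light-dark cycle. Peptide in saline was injected into the tail vein (10 mL/kg total) and flushed with saline; controls received saline. Warm-water (55 °C) tail-flick test, three trials, 15 s cutoff. %MPE = (post − control)/(cutoff − control) × 100, read at baseline, 5, 15, 30, 60 and 120 min. One-way ANOVA at each time point.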
(Hot-plate and tail-flick tests time the reaction to a heat stimulus.)

Test [5] deals with Delta-type opioid receptor (Rattus norvegicus, UniProt P33533). Kind of test: Displacement of [3H]deltorphin2 from delta opioid receptor in rat brain membrane. It is filed as cell membranes. In a few lines:
as §2

Test [6] deals with Mus musculus. In words: Analgesic activity in C57 mouse at 2 mg/kg, iv after 15 mins by tail flick test. The class given is functional, organism-based. Also noted: dose 2 mg/kg. In a few lines: as §3
The target of test [7] is Kappa-type opioid receptor (Cavia porcellus) (UniProt P41144). Kind of test: Displacement of [3H]U-69593 from kappa opioid receptor in guinea pig brain membrane at 10 uM. It is filed as cell membranes. In a few lines: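 Displacement of [³H]U69,593 from guinea pig brain membrane sites, with test concentrations up to 10 µM.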
Chain of Kappa-type opioid receptor (Cavia porcellus) (P41144 whole entry): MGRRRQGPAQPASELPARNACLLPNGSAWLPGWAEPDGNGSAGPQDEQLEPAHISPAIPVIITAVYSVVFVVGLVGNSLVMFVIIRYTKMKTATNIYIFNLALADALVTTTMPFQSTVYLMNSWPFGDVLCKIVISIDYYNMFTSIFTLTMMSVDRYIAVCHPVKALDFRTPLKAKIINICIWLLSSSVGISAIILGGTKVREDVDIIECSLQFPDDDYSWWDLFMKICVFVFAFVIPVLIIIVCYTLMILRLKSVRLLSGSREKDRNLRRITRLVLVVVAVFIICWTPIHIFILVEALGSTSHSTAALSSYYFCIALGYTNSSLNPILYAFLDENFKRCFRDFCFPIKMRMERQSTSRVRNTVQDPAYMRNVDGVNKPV

Chain of Mu-type opioid receptor (Rattus norvegicus, UniProt P33535) (P33535 whole entry): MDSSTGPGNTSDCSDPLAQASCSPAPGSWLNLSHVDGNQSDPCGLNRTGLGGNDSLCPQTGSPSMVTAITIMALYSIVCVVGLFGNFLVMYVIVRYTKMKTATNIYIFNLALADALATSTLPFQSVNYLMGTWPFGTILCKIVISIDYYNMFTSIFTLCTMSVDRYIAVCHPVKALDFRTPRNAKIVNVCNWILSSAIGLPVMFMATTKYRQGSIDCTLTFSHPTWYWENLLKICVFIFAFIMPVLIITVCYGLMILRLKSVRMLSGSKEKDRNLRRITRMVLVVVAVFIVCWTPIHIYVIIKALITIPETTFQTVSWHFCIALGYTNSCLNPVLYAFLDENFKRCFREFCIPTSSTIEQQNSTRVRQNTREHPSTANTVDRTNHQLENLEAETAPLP
Chain of Delta-type opioid receptor (Rattus norvegicus, UniProt P33533) (P33533 whole entry): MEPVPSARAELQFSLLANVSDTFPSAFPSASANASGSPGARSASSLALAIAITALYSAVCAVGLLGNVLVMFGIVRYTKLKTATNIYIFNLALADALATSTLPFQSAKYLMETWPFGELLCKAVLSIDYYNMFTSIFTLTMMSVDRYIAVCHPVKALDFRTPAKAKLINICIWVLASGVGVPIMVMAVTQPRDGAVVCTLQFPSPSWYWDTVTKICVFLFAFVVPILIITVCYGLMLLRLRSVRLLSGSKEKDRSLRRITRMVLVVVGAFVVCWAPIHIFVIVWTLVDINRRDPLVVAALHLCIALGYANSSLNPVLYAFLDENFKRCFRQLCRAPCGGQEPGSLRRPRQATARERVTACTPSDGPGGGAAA
Chain of Delta-type opioid receptor (Mus musculus, UniProt P32300) (P32300 whole entry): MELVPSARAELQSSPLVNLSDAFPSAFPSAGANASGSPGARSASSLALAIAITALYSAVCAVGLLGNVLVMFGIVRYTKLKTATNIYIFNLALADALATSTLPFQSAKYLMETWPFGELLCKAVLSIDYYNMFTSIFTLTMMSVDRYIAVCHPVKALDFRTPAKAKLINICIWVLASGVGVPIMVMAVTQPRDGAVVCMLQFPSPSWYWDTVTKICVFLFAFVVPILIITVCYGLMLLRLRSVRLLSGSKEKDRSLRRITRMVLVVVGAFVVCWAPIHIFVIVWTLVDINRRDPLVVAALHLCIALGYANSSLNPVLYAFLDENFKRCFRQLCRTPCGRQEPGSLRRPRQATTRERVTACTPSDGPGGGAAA

Broadly, the IC50 is the concentration needed to halve the response being measured. A low value points to greater potency in that assay. With `C[C@H](C(=O)N[C@@H](Cc1ccccc1)C(=O)N(C)CC(N)=O)N(C)C(=O)[C@@H](N)Cc1ccc(O)cc1` (H-Y[dNMeA]F[Sar]-NH2), the IC50 on Mu-type opioid receptor [1] turned out to be 22 µM; on Mu-type opioid receptor [2] it was 28.1 µM; in test [3] it was 79.7 µM; in test [5] it was 7.1 µM. For the same compound, the Ratio IC50 in the test filed under Rattus norvegicus came out at 3.96. Besides, the outcome in the test on Mus musculus [4] and in the test with Mus musculus [6] was Active. In test [7], the outcome was inactive.
For the compound `C[C@H](C(=O)N[C@H]1Cc2ccccc2CN(CC(N)=O)C1=O)N1Cc2cc(O)ccc2C[C@H](N)C1=O`, the half-inhibitory concentration (IC50) was 3.64 µM at Mu-type opioid receptor [1], 20.8 µM on Mu-type opioid receptor [2], 30.3 µM in test [3] and 17.8 µM in test [5]. Moreover, the Ratio IC50 in the test filed under Rattus norvegicus was 1.17. For the same compound, the result in test [7] was inactive.
